Measurements reported in ChEMBL document CHEMBL1152217, “Affinity labeling of the proteasome by a belactosin A derived inhibitor” (Bioorg Med Chem Lett, 2008).
Active and inactive are the calls of the source. The calls are words filed in the database; no cut-off is given here. Residues, ends and D or L forms follow the SMILES beside them. *: point of attachment. Cbz = O=C(OCc1ccccc1)*

Tests used:
[1] = Inhibition of trypsin-like activity of 20S proteasome in human erythrocytes
In short: (§1)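 Purified human erythrocyte 20S core particle (100–200 ng) mixed with inhibitors at varied concentrations in 25 mM HEPES pH 7.6, 0.5 mM EDTA, 0.03% SDS; SDS left out for the trypsin-like assay. Started by adding fluorogenic AMC substrate: Suc-LLVY-AMC (chymotrypsin-like), Boc-LRR-AMC (trypsin-like), Z-LLE-AMC (PGPH). Fluorescence read up to 1 h (ex 380, em 460 nm). Activity from slope; IC50 derived.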

[2] = Inhibition of PGPH catalytic activity of 20S proteasome in human erythrocytes; in short: as §1
HeLa = assay: Growth inhibition of human HeLa cells after 48 hrs by MTT assay; format: functional, cell-based
In short: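 HeLa cells grown in RPMI 1640 with 10% heat-inactivated fetal calf serum plus penicillin/streptomycin under 5% CO2. Inhibitors added at various concentrations for 48 h. Viability by MTT, absorbance at 570 nm. IC50 taken from growth inhibition.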

[3] = Inhibition of chymotrypsin-like activity of 20S proteasome in human erythrocytes; in short: as §1
[4] = biological target: Proteasome Macropain subunit (Homo sapiens) (UniProt P49721); assay: Binding affinity to 20S proteasome beta2 subunit in human erythrocyte at 1 uM after 1 hr by Western blotting analysis
Sequence of Proteasome Macropain subunit (Homo sapiens) (P49721 whole entry): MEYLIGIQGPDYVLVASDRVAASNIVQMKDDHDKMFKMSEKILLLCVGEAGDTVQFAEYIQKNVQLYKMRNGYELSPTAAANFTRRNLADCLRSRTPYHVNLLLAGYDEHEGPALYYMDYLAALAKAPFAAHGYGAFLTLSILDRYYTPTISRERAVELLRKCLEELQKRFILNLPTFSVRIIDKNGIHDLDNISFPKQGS
In short: (§2)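 Purified human erythrocyte 20S core particle solution incubated with 1.0 µM dansyl-KF33955 for various times, then diluted directly in 2× denaturing buffer (urea/thiourea/CHAPS/Triton, pH 8.8). Proteins resolved by SDS-PAGE and transferred to PVDF. Labeled β subunits detected by immunoblot with anti-dansyl monoclonal antibody and ECL.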

[5] = biological target: T1, Proteasome component C5 (Homo sapiens) (UniProt P20618); assay: Binding affinity to 20S proteasome beta-1 subunit in human erythrocyte at 1 uM after 0.5 hr by Western blotting analysis; in short: as §2
T1 sequence (whole entry): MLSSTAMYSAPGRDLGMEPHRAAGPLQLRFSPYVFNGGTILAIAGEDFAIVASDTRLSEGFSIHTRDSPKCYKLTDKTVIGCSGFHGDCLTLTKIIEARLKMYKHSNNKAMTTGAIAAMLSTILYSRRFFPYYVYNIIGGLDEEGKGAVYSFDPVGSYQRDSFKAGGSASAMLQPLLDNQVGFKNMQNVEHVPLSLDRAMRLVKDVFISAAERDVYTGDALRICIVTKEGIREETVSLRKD

[6] = biological target: Proteasome Macropain subunit (Homo sapiens) (UniProt P49721); assay: Inhibition of clasto-lactacystin binding to beta2 subunit of 20S proteasome in human HeLa cells at 1 uM by Western blotting analysis; format: cell-based
[7] = biological target: T2, Proteasome Macropain subunit MB1 (Homo sapiens) (UniProt P28074); assay: Inhibition of MG132 binding to beta5 subunit of 20S proteasome in human HeLa cells at 1 uM by Western blotting analysis; format: cell-based
T2 sequence (whole entry): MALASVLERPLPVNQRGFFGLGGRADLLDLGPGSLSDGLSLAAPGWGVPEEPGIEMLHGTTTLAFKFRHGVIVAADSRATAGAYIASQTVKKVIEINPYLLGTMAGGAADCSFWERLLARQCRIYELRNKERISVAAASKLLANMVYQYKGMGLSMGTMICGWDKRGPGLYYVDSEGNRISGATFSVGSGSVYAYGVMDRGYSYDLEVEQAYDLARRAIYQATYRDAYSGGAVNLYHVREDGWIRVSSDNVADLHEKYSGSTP
In short: (§3)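 Competition in intact HeLa cells. Cells were preincubated 1 h at 37 °C in serum-free medium with various concentrations of MG132, then given 1.0 µM dansyl-KF33955 for another hour. Cells were pelleted, lysed by sonication in urea/thiourea denaturing buffer, and resolved by SDS-PAGE. Remaining β subunit labeling was detected by anti-dansyl immunoblot.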

[8] = biological target: T1, Proteasome component C5 (Homo sapiens); assay: Binding affinity to 26S proteasome beta-1 subunit in human HeLa cell extract at 1 uM by Western blotting analysis; format: cell-free
In short: (§4)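 26S proteasome extract from HeLa cells at 50–80% confluency. Cells were washed in ice-cold PBS and resuspended in pH 7.5 Tris buffer with sucrose, MgCl2, EDTA, DTT and 1 mM ATP. They were permeabilized with 0.025% digitonin for 5 min on ice, and the cytosol was recovered at 15,000g. The extract was labeled with 1.0 µM dansyl-KF33955 for various times, diluted in 2× denaturing buffer, resolved by SDS-PAGE and immunoblotted with anti-dansyl antibody.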

[9] = biological target: T2, Proteasome Macropain subunit MB1 (Homo sapiens); assay: Binding affinity to 20S proteasome beta5 subunit in human HeLa cell extract at 1 uM by Western blotting analysis; format: cell-free; in short: as §4
[10] = biological target: Proteasome subunit beta type-5 (Homo sapiens) (UniProt P28074); assay: Binding affinity to 20S proteasome beta5 subunit in human erythrocyte at 1 uM after 0.5 hr by Western blotting analysis
[11] = biological target: T2, Proteasome Macropain subunit MB1 (Homo sapiens); assay: Binding affinity to 20S proteasome beta5 subunit in intact human HeLa cells at 1 uM by Western blotting analysis; format: cell-based; settings: TDE = time-dependent effect
In short: (§5)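 Intact HeLa cells (RPMI 1640, 10% FCS) incubated with 1.0 µM dansyl-KF33955 at 37 °C in serum-free medium for varying times. Cells were pelleted, put in urea/thiourea denaturing buffer at 4 °C and sonicated. Lysates were run on SDS-PAGE and blotted to PVDF. Labeled β subunits were detected with anti-dansyl monoclonal antibody and ECL.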

[12] = biological target: T1, Proteasome component C5 (Homo sapiens); assay: Inhibition of MG132 binding to beta-1 subunit of 20S proteasome in human HeLa cells at 1 uM by Western blotting analysis; format: cell-based; in short: as §3
[13] = biological target: T2, Proteasome Macropain subunit MB1 (Homo sapiens); assay: Binding affinity to 20S proteasome beta5 subunit in human erythrocyte at 1 uM by Western blotting analysis; in short: as §2
[14] = biological target: Proteasome Macropain subunit (Homo sapiens) (UniProt P49721); assay: Binding affinity to 20S proteasome beta2 subunit in human erythrocyte at 1 uM after 0.5 hr by Western blotting analysis; in short: as §2
[15] = biological target: Proteasome Macropain subunit (Homo sapiens) (UniProt P49721); assay: Binding affinity to 20S proteasome beta2 subunit in human HeLa cell extract at 1 uM by Western blotting analysis; format: cell-free; in short: as §4
[16] = biological target: Proteasome Macropain subunit (Homo sapiens) (UniProt P49721); assay: Binding affinity to 20S proteasome beta2 subunit in intact human HeLa cells at 1 uM by Western blotting analysis; format: cell-based; settings: TDE = time-dependent effect; in short: as §5
[17] = biological target: T1, Proteasome component C5 (Homo sapiens); assay: Binding affinity to 20S proteasome beta-1 subunit in human erythrocyte at 1 uM by Western blotting analysis; in short: as §2
[18] = biological target: T2, Proteasome Macropain subunit MB1 (Homo sapiens); assay: Binding affinity to 20S proteasome beta5 subunit in human erythrocyte at 1 uM after 1 hr by Western blotting analysis; in short: as §2
[19] = biological target: T2, Proteasome Macropain subunit MB1 (Homo sapiens); assay: Inhibition of clasto-lactacystin binding to beta5 subunit of 20S proteasome in human HeLa cells at 1 uM by Western blotting analysis; format: cell-based
[20] = biological target: Proteasome Macropain subunit (Homo sapiens) (UniProt P49721); assay: Binding affinity to 20S proteasome beta2 subunit in human erythrocyte at 1 uM by Western blotting analysis; in short: as §2
[21] = biological target: T1, Proteasome component C5 (Homo sapiens); assay: Binding affinity to 20S proteasome beta-1 subunit in human erythrocyte at 1 uM after 1 hr by Western blotting analysis; in short: as §2
[22] = biological target: T1, Proteasome component C5 (Homo sapiens); assay: Binding affinity to 20S proteasome beta-1 subunit in intact human HeLa cells at 1 uM by Western blotting analysis; format: cell-based; settings: TDE = time-dependent effect; in short: as §5

CC[C@H](C)[C@@H]1C(=O)O[C@H]1C(=O)N[C@H]1C[C@H]1C[C@H](NC(=O)[C@H](C)N)C(=O)O [BELACTOSIN A]
IC50 [1]: 4900 nM | IC50 [2]: 14000 nM | IC50 (HeLa): 37000 nM | IC50 [3]: 820 nM

CC[C@H](C)[C@@H]1C(=O)O[C@H]1C(=O)N[C@H]1C[C@H]1C[C@H](NC(=O)[C@H](C)NC(=O)CCCCCNS(=O)(=O)c1cccc2c(N(C)C)cccc12)C(=O)OCc1ccccc1
Activity [4]: Active | Activity [5]: Active | Activity [6]: Active | Activity [7]: Active | IC50 [1]: 2100 nM | Activity [8]: Active | Activity [9]: Active | Activity [10]: Active | Activity [11]: tde | Activity [12]: Active | Activity [13]: Active | IC50 [2]: 150 nM | Activity [14]: Active | Activity [15]: Active | Activity [16]: tde | Activity [17]: Active | Activity [18]: Active | Activity [19]: Active | IC50 (HeLa): 9800 nM | Activity [20]: Active | Activity [21]: Active | Activity [22]: tde | IC50 [3]: 29 nM

CC(C)[C@H](O)[C@]12NC(=O)[C@H](C)[C@@H]1OC2=O
Activity [6]: Active | IC50 [1]: 690 nM | IC50 [2]: 8300 nM | Activity [19]: Active | IC50 [3]: 29 nM

CC[C@H](C)[C@@H]1C(=O)O[C@H]1C(=O)N[C@H]1C[C@H]1C[C@H](NC(=O)[C@H](C)N)C(=O)OCc1ccccc1
IC50 [1]: 450 nM | IC50 [2]: 3700 nM | IC50 (HeLa): 500 nM | IC50 [3]: 340 nM

CC(C)C[C@@H](C=O)NC(=O)[C@H](CC(C)C)NC(=O)[C@H](CC(C)C)NC(=O)OCc1ccccc1 [MG-132] (Cbz-Leu-Leu-Leu-aldehyde)
Activity [7]: Active | IC50 [1]: 2100 nM | Activity [12]: Active | IC50 [2]: 120 nM | IC50 [3]: 11 nM
